Results: ChEMBL document CHEMBL4130391, “Novel methyl indolinone-6-carboxylates containing an indole moiety as angiokinase inhibitors” (Eur J Med Chem, 2017)
Each block holds one molecule with its values, some of them ahead of it.

Assays:
[1] = target: T1, Vascular endothelial growth factor receptor 2 (Homo sapiens, UniProt P35968); test: (§1) Inhibition of N-terminal biotinylated DYKDDDDK tagged human VEGFR2 (790 to 1356 end residues) cytoplasmic domain expressed in baculovirus expression system preincubated for 10 mins followed by fluorescein amidite-labelled peptide substrate addition measured after 1 hr by mobility shift assay
T1 sequence (P35968 whole entry, the tested form may be a part): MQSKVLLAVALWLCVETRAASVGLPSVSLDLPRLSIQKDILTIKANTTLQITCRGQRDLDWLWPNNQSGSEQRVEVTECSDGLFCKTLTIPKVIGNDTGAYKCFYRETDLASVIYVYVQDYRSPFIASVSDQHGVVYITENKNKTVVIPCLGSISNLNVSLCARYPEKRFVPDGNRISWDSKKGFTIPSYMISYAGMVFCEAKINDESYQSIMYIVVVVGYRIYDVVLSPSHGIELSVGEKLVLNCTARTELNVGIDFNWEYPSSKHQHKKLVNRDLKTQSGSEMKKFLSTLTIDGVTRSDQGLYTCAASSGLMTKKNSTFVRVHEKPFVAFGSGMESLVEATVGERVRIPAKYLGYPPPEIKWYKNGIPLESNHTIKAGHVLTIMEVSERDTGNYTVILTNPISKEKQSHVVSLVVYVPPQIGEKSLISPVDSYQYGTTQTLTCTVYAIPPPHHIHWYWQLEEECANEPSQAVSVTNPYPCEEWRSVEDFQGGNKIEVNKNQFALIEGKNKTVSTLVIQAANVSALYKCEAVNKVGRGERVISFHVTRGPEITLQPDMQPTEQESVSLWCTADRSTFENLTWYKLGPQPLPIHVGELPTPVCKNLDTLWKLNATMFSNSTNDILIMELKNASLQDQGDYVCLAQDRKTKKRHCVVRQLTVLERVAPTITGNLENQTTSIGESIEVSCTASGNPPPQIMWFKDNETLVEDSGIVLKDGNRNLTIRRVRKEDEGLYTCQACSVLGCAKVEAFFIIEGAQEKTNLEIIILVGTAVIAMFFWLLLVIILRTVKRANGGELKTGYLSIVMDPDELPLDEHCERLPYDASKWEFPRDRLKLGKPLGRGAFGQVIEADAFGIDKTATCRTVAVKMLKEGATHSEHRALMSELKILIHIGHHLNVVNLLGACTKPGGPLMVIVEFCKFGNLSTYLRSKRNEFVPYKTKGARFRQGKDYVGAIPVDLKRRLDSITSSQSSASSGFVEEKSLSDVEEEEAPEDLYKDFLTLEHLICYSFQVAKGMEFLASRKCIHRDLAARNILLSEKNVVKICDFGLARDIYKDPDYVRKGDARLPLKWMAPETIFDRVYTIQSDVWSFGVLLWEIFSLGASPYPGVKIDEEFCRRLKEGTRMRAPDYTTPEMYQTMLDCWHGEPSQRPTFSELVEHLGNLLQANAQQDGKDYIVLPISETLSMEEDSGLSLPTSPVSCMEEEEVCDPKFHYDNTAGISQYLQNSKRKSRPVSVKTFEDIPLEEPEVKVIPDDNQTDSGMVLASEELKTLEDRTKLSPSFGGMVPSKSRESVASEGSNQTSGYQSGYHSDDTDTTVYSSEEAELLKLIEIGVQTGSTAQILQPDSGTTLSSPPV

MCF7 [2] = test: Antiproliferative activity against human MCF7 cells after 72 hrs by MTT assay; format: functional, cell-based; settings: MCF7, 72 h
HT-29 [3] = test: Antiproliferative activity against human HT-29 cells after 72 hrs by MTT assay; format: functional, cell-based; settings: HT-29, 72 h
[4] = target: Platelet-derived growth factor receptor beta (Homo sapiens, UniProt P09619); test: Inhibition of N-terminal GST tagged human PDGFRbeta (557 to 1106 end residues) cytoplasmic domain expressed in baculovirus expression system preincubated for 10 mins followed by fluorescein amidite-labelled peptide substrate addition measured after 1 hr by mobility shift assay
Chain of Platelet-derived growth factor receptor beta (P09619 whole entry, the tested form may be a part): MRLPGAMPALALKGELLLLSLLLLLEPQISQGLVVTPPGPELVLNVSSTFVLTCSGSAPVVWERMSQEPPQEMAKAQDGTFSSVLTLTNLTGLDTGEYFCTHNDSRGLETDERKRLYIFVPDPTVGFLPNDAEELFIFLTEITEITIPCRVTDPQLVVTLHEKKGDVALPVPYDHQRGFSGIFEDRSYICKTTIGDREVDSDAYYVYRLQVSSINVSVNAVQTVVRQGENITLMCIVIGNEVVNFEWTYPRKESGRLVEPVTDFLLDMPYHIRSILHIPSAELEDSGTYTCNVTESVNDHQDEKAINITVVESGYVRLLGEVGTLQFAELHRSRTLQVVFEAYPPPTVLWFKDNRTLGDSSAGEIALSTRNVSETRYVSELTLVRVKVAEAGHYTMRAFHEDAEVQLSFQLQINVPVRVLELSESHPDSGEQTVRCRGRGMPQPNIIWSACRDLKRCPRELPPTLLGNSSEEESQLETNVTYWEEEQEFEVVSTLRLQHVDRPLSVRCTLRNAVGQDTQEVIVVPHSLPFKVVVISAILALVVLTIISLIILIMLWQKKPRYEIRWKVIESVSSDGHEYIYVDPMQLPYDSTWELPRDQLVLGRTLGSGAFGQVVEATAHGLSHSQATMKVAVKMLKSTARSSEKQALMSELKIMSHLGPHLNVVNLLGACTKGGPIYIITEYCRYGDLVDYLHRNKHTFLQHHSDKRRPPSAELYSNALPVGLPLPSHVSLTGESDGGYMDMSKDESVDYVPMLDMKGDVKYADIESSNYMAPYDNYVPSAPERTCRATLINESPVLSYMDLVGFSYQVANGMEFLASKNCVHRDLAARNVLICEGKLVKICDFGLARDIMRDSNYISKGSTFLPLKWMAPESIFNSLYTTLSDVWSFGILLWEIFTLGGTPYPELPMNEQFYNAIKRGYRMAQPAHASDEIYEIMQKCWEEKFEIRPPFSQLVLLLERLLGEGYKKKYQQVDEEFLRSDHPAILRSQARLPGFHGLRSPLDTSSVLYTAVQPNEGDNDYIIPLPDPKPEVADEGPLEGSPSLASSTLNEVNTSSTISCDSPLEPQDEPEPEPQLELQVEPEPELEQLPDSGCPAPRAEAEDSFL
How it was run: (§2)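 Enzyme and compound were preincubated for 10 min at room temperature. FAM-labelled peptide plus ATP was then added and reacted 1 h at 28°C, stopped with EDTA buffer, and run in duplicate. Inhibition = (max − conversion)/(max − min) × 100.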

A549 = test: Antiproliferative activity against human A549 cells after 72 hrs by MTT assay; format: functional, cell-based; settings: A549, 72 h
MCF7 [5] = test: Induction of apoptosis in human MCF7 cells assessed as late apoptotic cells at 1 uM measured after 48 hrs by Annexin-V-FITC/propidium iodide staining based flow cytometry (reference value: 13.68 %); format: functional
[6] = target: Fibroblast growth factor receptor 1 (Homo sapiens, UniProt P11362); test: Inhibition of N-terminal GST tagged human FGFR1 (398 to 822 end residues) cytoplasmic domain expressed in baculovirus expression system preincubated for 10 mins followed by fluorescein amidite-labelled peptide substrate addition measured after 1 hr by mobility shift assay
Chain of Fibroblast growth factor receptor 1 (P11362 whole entry, the tested form may be a part): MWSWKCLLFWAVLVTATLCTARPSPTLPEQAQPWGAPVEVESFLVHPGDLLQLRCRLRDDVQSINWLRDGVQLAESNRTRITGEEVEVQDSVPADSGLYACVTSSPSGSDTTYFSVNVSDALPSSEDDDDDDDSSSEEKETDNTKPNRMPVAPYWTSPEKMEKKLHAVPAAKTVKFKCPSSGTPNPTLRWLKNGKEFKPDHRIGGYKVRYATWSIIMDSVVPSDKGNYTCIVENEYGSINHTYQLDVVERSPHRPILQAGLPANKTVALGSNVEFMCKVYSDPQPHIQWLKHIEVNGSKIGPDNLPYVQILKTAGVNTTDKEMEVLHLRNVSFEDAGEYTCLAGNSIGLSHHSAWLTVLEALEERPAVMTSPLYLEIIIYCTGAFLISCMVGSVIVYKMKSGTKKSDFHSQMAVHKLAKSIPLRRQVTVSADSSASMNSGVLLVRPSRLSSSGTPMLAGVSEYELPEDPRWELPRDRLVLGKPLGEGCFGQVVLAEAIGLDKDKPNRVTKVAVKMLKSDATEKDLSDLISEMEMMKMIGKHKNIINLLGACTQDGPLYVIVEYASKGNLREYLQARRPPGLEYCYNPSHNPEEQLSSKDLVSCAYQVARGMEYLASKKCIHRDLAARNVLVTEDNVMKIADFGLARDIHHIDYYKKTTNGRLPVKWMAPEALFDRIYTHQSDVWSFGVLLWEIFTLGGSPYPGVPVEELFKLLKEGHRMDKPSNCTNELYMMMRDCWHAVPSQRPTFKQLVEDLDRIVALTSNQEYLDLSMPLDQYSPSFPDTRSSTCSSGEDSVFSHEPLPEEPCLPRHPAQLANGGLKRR

MCF7 [7] = test: Induction of apoptosis in human MCF7 cells assessed as early apoptotic cells at 3 uM measured after 48 hrs by Annexin-V-FITC/propidium iodide staining based flow cytometry (reference value: 1.32 %); format: functional
HT-29 [8] = test: Induction of apoptosis in human HT-29 cells assessed as late apoptotic cells at 0.3 uM measured after 48 hrs by Annexin-V-FITC/propidium iodide staining based flow cytometry (reference value: 10.60 %); format: functional
MCF7 [9] = test: Induction of apoptosis in human MCF7 cells assessed as early apoptotic cells at 1 uM measured after 48 hrs by Annexin-V-FITC/propidium iodide staining based flow cytometry (reference value: 1.32 %); format: functional
HUVEC [10] = test: Induction of apoptosis in HUVEC assessed as early apoptotic cells at 1 uM measured after 48 hrs by Annexin-V-FITC/propidium iodide staining based flow cytometry (reference value: 1.78 %); format: functional, Homo sapiens
HUVEC [11] = test: Induction of apoptosis in HUVEC assessed as late apoptotic cells at 1 uM measured after 48 hrs by Annexin-V-FITC/propidium iodide staining based flow cytometry (reference value: 5.79 %); format: functional, Homo sapiens
MCF7 [12] = test: Induction of apoptosis in human MCF7 cells assessed as late apoptotic cells at 3 uM measured after 48 hrs by Annexin-V-FITC/propidium iodide staining based flow cytometry (reference value: 13.68 %); format: functional
HT-29 [13] = test: Induction of apoptosis in human HT-29 cells assessed as late apoptotic cells at 1 uM measured after 48 hrs by Annexin-V-FITC/propidium iodide staining based flow cytometry (reference value: 10.60 %); format: functional
HUVEC [14] = test: Induction of apoptosis in HUVEC assessed as late apoptotic cells at 0.3 uM measured after 48 hrs by Annexin-V-FITC/propidium iodide staining based flow cytometry (reference value: 5.79 %); format: functional, Homo sapiens
HEK-293T = test: Cytotoxicity against HEK293T cells assessed as reduction in cell viability at 10 uM after 72 hrs by MTT assay; format: cell-based; settings: human
How it was run: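 HEK293T cells, about 4 × 10^3 per well, were grown in MEM with 10% FBS at 37°C in 5% CO2 for 24 h. Cells were then exposed to compound for 72 h. MTT was added at 5 µg/mL final for 4 h at 37°C and the formazan dissolved in DMSO. Absorbance was read at 492 nm with 630 nm as reference.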

HUVEC [15] = test: Induction of apoptosis in HUVEC assessed as early apoptotic cells at 3 uM measured after 48 hrs by Annexin-V-FITC/propidium iodide staining based flow cytometry (reference value: 1.78 %); format: functional, Homo sapiens
MCF7 [16] = test: Induction of apoptosis in human MCF7 cells assessed as late apoptotic cells at 0.3 uM measured after 48 hrs by Annexin-V-FITC/propidium iodide staining based flow cytometry (reference value: 13.68 %); format: functional
HUVEC [17] = test: Induction of apoptosis in HUVEC assessed as late apoptotic cells at 3 uM measured after 48 hrs by Annexin-V-FITC/propidium iodide staining based flow cytometry (reference value: 5.79 %); format: functional, Homo sapiens
HUVEC [18] = test: Induction of apoptosis in HUVEC measured after 48 hrs by Annexin-V-FITC/propidium iodide staining based flow cytometry; format: functional, cell-based; settings: Homo sapiens
HT-29 [19] = test: Induction of apoptosis in human HT-29 cells assessed as early apoptotic cells at 1 uM measured after 48 hrs by Annexin-V-FITC/propidium iodide staining based flow cytometry (reference value: 0.99 %); format: functional
HUVEC [20] = test: Induction of apoptosis in HUVEC assessed as early apoptotic cells at 0.3 uM measured after 48 hrs by Annexin-V-FITC/propidium iodide staining based flow cytometry (reference value: 1.78 %); format: functional, Homo sapiens
HT-29 [21] = test: Induction of apoptosis in human HT-29 cells assessed as early apoptotic cells at 3 uM measured after 48 hrs by Annexin-V-FITC/propidium iodide staining based flow cytometry (reference value: 0.99 %); format: functional
HT-29 [22] = test: Induction of apoptosis in human HT-29 cells assessed as late apoptotic cells at 3 uM measured after 48 hrs by Annexin-V-FITC/propidium iodide staining based flow cytometry (reference value: 10.60 %); format: functional
HT-29 [23] = test: Induction of apoptosis in human HT-29 cells assessed as early apoptotic cells at 0.3 uM measured after 48 hrs by Annexin-V-FITC/propidium iodide staining based flow cytometry (reference value: 0.99 %); format: functional
MCF7 [24] = test: Induction of apoptosis in human MCF7 cells assessed as early apoptotic cells at 0.3 uM measured after 48 hrs by Annexin-V-FITC/propidium iodide staining based flow cytometry (reference value: 1.32 %); format: functional
[25] = target: T1, Vascular endothelial growth factor receptor 2; test: as §1, with “system at 1 uM” for “system”, “assay relative to control” for “assay”; how it was run: as §2

IC50 (MCF7 [2]): 1.56 µM | IC50 [6]: 1510 nM | IC50 (HT-29 [3]): 1170 nM | IC50 [4]: 22 nM | IC50 (A549): 2.99 µM
SMILES: COC(=O)c1ccc2c(c1)NC(=O)/C2=C(\Nc1ccc2[nH]c(C(=O)N3CCN(C)CC3)cc2c1)c1ccccc1
Activity (MCF7 [5]): 34.43% | Activity (MCF7 [7]): 0.28% | Activity (HT-29 [8]): 14.15% | Activity (MCF7 [9]): 0.65% | Activity (HUVEC [10]): 3.97% | Activity (HUVEC [11]): 77.6% | Activity (MCF7 [12]): 94.04% | Activity (HT-29 [13]): 74.82% | Activity (HUVEC [14]): 17.62% | Activity (HEK-293T): Non-Toxic | Activity (HUVEC [15]): 1.51% | Activity (MCF7 [16]): 18.25% | Activity (HUVEC [17]): 93.77% | Activity (HUVEC [18]): Dose-dependent effect | Activity (HT-29 [19]): 0.44% | Activity (HUVEC [20]): 5.68% | Activity (HT-29 [21]): 0.05% | Activity (HT-29 [22]): 98.81% | Activity (HT-29 [23]): 2.31% | Activity (MCF7 [24]): 1.27%

IC50 (MCF7 [2]): 3.27 µM | IC50 (HT-29 [3]): 320 nM | IC50 [4]: 92.7 nM | IC50 (A549): 39.1 µM
SMILES: COC(=O)c1ccc2c(c1)NC(=O)/C2=C(\Nc1ccc2[nH]c(CN3CCN(C)CC3)cc2c1)c1ccccc1

IC50 [1]: > 1000 nM | IC50 (HT-29 [3]): > 100000 nM | IC50 (A549): > 100 µM
SMILES: COC(=O)c1ccc2c(c1)NC(=O)/C2=C(\Nc1ccc2[nH]c(C(=O)N(C)C)cc2c1)c1ccccc1

IC50 (HT-29 [3]): 2190 nM | IC50 [4]: 39 nM | IC50 (A549): 11.9 µM
SMILES: CCn1c(C(=O)N2CCN(C)CC2)cc2cc(N/C(=C3\C(=O)Nc4cc(C(=O)OC)ccc43)c3ccccc3)ccc21

IC50 (HT-29 [3]): 1100 nM | IC50 [4]: 44.2 nM | IC50 (A549): 75.2 µM
SMILES: COC(=O)c1ccc2c(c1)NC(=O)/C2=C(\Nc1ccc2c(c1)cc(C(=O)N1CCN(C)CC1)n2C)c1ccccc1

inhibition [25]: 79% | IC50 [4]: 116 nM | IC50 (A549): > 100 µM
SMILES: COC(=O)c1ccc2c(c1)NC(=O)/C2=C(\Nc1ccc2nc(CN3CCN(C)CC3)oc2c1)c1ccccc1

inhibition [25]: 59% | IC50 [4]: 135 nM | IC50 (A549): 7.4 µM
SMILES: COC(=O)c1ccc2c(c1)NC(=O)/C2=C(\Nc1ccc2[nH]cc(CN3CCN(C)CC3)c2c1)c1ccccc1

IC50 (MCF7 [2]): 2.32 µM | IC50 (HT-29 [3]): 980 nM | IC50 (A549): 16.4 µM
SMILES: COC(=O)c1ccc2c(c1)NC(=O)/C2=C(\Nc1ccc2[nH]c(CN(C)C)cc2c1)c1ccccc1

IC50 (MCF7 [2]): 8.28 µM | IC50 (HT-29 [3]): 830 nM | IC50 (A549): 22.6 µM
SMILES: COC(=O)c1ccc2c(c1)NC(=O)/C2=C(\Nc1ccc(N(C)C(=O)CN2CCN(C)CC2)cc1)c1ccccc1 [NINTEDANIB]

Continued, molecule first:

SMILES: COC(=O)c1ccc2c(c1)NC(=O)/C2=C(\Nc1ccc2c(c1)c(CN1CCN(C)CC1)cn2C)c1ccccc1
IC50 [1]: > 1000 nM | IC50 (MCF7 [2]): 4.01 µM | IC50 (HT-29 [3]): 870 nM | IC50 [4]: 91.7 nM | IC50 (A549): 6.15 µM

SMILES: COC(=O)c1ccc2c(c1)NC(=O)/C2=C(\Nc1ccc2[nH]cc(CN(C)C)c2c1)c1ccccc1
IC50 [1]: > 1000 nM | IC50 (MCF7 [2]): 3.94 µM | IC50 (HT-29 [3]): 130 nM | IC50 [4]: 60.7 nM | IC50 (A549): 2.27 µM

SMILES: COC(=O)c1ccc2c(c1)NC(=O)/C2=C(\Nc1ccc2c(c1)c(CN(C)C)cn2C(C)C)c1ccccc1
IC50 (MCF7 [2]): 5.67 µM | IC50 (HT-29 [3]): 250 nM | IC50 [4]: 49.2 nM | IC50 (A549): 4.32 µM

SMILES: CCn1cc(CN(C)C)c2cc(N/C(=C3\C(=O)Nc4cc(C(=O)OC)ccc43)c3ccccc3)ccc21
IC50 (MCF7 [2]): 5.53 µM | IC50 (HT-29 [3]): 6790 nM | IC50 [4]: 34.3 nM | IC50 (A549): 7.63 µM

SMILES: COC(=O)c1ccc2c(c1)NC(=O)/C2=C(\Nc1ccc2c(c1)c(CN(C)C)cn2C)c1ccccc1
IC50 (MCF7 [2]): 2.28 µM | IC50 (HT-29 [3]): 460 nM | IC50 [4]: 64.6 nM | IC50 (A549): 6.01 µM

SMILES: COC(=O)c1ccc2c(c1)NC(=O)/C2=C(\Nc1ccc2c(c1)nc(CN1CCN(C)CC1)n2C)c1ccccc1
IC50 (MCF7 [2]): 22.5 µM | IC50 (HT-29 [3]): 700 nM | IC50 [4]: 61 nM | IC50 (A549): 40.5 µM

SMILES: COC(=O)c1ccc2c(c1)NC(=O)/C2=C(\Nc1ccc2c(c1)nc(CN(C)C)n2C)c1ccccc1
IC50 (MCF7 [2]): > 100 µM | IC50 (HT-29 [3]): 89900 nM | IC50 [4]: 45.5 nM | IC50 (A549): > 100 µM

SMILES: COC(=O)c1ccc2c(c1)NC(=O)/C2=C(\Nc1ccc2nc(CN(C)C)oc2c1)c1ccccc1
IC50 [1]: > 1000 nM | IC50 [4]: > 500 nM | IC50 (A549): > 100 µM

SMILES: COC(=O)c1ccc2c(c1)NC(=O)/C2=C(\Nc1ccc2[nH]cc(CN3CCOCC3)c2c1)c1ccccc1
IC50 [4]: 242 nM
